Measured values from ChEMBL document CHEMBL1154785, “Identification of critical ligand binding determinants in Mycobacterium tuberculosis adenosine-5'-phosphosulfate reductase” (J Med Chem, 2009).

Key:
[1] = Dissociation constant, pKa at pH 6 to 9.5; assay type: physicochemical
[2] = Binding affinity to Mycobacterium tuberculosis adenosine-5'-phosphosulfate reductase assessed as S-sulfocysteine formation at pH 5.5 by single turnover method in absence of thioredoxin
[3] = Dissociation constant, pKa in solution; assay type: physicochemical
[4] = Binding affinity to Mycobacterium tuberculosis adenosine-5'-phosphosulfate reductase assessed as S-sulfocysteine formation at pH 9 by single turnover method
[5] = Binding affinity to Mycobacterium tuberculosis adenosine-5'-phosphosulfate reductase assessed as S-sulfocysteine formation at pH 7.5 by single turnover method
[6] = Binding affinity to Mycobacterium tuberculosis adenosine-5'-phosphosulfate reductase assessed as S-sulfocysteine formation at pH 7.5 by single turnover method in presence of 0.5 mM MgCl2
[7] = Binding affinity to Mycobacterium tuberculosis adenosine-5'-phosphosulfate reductase assessed as S-sulfocysteine formation at pH 7.5 by single turnover method in absence of MgCl2
[8] = Binding affinity to Mycobacterium tuberculosis adenosine-5'-phosphosulfate reductase assessed as S-sulfocysteine formation at pH 7.5 by single turnover method in presence of 2 mM MgCl2
[9] = tested on: Mycobacterium tuberculosis; assay: Ratio of Kd for Mycobacterium tuberculosis adenosine-5'-phosphosulfate reductase in presence of 0.5 mM MgCl2 to Kd Mycobacterium tuberculosis adenosine-5'-phosphosulfate reductase in absence of MgCl2
[10] = tested on: Mycobacterium tuberculosis; assay: Ratio of Kd for Mycobacterium tuberculosis adenosine-5'-phosphosulfate reductase in presence of 2 mM MgCl2 to Kd Mycobacterium tuberculosis adenosine-5'-phosphosulfate reductase in absence of MgCl2
[11] = Displacement of [35S]APS from Mycobacterium tuberculosis adenosine-5'-phosphosulfate reductase by liquid scintillation counting
Method in brief: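 Purified enzyme; reduction of ³⁵S-APS to sulfite at 30 °C in 100 mM bis-tris propane pH 7.5, 5 mM DTT and 10 μM thioredoxin. Quenched with 2% charcoal containing 20 mM Na₂SO₃, then ³⁵S-sulfite in the supernatant counted by scintillation. k_obs taken at varied inhibitor levels with [³⁵S-APS] ≪ K1/2, fit to competitive inhibition (Ki taken as Kd). At least two independent experiments.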

[12] = tested on: Mycobacterium tuberculosis; assay: Ratio of Kcat to Km of Mycobacterium tuberculosis adenosine-5'-phosphosulfate reductase; details: tested as the 35S-labelled form

With `Nc1ncnc2c1ncn2[C@@H]1O[C@H](COP(O)(O)=S)[C@@H](O)[C@H]1O` the pKa [1] was 7.7, the Kd [2] was 3.3 µM and the pKa [3] was 7.7.
Work on `Nc1ncnc2c1ncn2[C@@H]1O[C@H](COP(=O)(O)NP(=O)(O)O)[C@@H](O)[C@H]1O` yielded a Kd [4] of 110 µM, a Kd [5] of 257 µM and a Kd [2] of 260 µM.
With `Nc1ncnc2c1ncn2[C@@H]1O[C@H](COP(=O)(O)OP(=O)(O)S)[C@@H](O)[C@H]1O` (stereo partly specified) the pKa [1] was 5.8, the Kd [2] was 0.15 µM and the pKa [3] was 5.2.
Molecule `Nc1ncnc2c1ncn2[C@@H]1O[C@H](COP(=O)(S)OP(=O)(O)O)[C@@H](O)[C@H]1O` (stereo partly specified) has a Kd [2] of 0.8 µM.
With `Nc1[nH]cnc2ncnc1-2` [ADENINE] the Kd [2] was ≥ 90000 µM.
Molecule `Nc1ncnc2c1ncn2[C@@H]1O[C@H](COP(=O)(O)O)[C@@H](OP(=O)(O)O)[C@H]1O` has a Kd [2] of 770 µM.
`Nc1ncnc2c1ncn2[C@@H]1O[C@H](COP(N)(=O)O)[C@@H](O)[C@H]1O` showed a Kd [4] of 82 µM, a Kd [5] of 100 µM and a Kd [2] of 100 µM.
`Nc1ncnc2c1ncn2[C@@H]1O[C@H](COP(=O)(O)OP(N)(=O)O)[C@@H](O)[C@H]1O` showed a Kd [4] of 56.8 µM, a Kd [5] of 410 µM and a Kd [2] of 410 µM.
In the case of `Nc1ncnc2c1ncn2[C@@H]1O[C@H](COP(=O)(O)OP(=O)(O)O)[C@@H](O)[C@H]1O` [ADENOSINE DIPHOSPHATE], the Kd [6] is reported as 7.3 µM, the Kd [7] is reported as 4.3 µM and the Kd [8] is reported as 20 µM. The Ratio [9] was 5, the pKa [1] was 6.4 and the Kd [2] was 4.3 µM. It also gave a Ratio [10] of 5.
In the case of `Nc1ncnc2c1ncn2[C@@H]1O[C@H](COP(=O)(O)C(F)(F)P(=O)(O)O)[C@@H](O)[C@H]1O`, the Kd [2] is reported as 13 µM.
`Nc1ncnc2c1ncn2[C@@H]1O[C@H](CO)[C@@H](OP(=O)(O)O)[C@H]1O` gave a Kd [2] of 3200 µM.
With `Nc1ncnc2c1ncn2[C@@H]1O[C@H](COP(=O)(O)CP(=O)(O)O)[C@@H](O)[C@H]1O` [PHOSPHOMETHYLPHOSPHONIC ACID ADENOSYL ESTER] the Kd [2] was 27 µM.
For `Nc1ncnc2c1ncn2[C@@H]1O[C@H](COP(=O)(S)OS(=O)(=O)O)[C@@H](O)[C@H]1O` (mixture of isomers), the Kd [2] was 43 µM.
With `Nc1ncnc2c1ncn2[C@@H]1O[C@H](COP(=O)(O)CS(=O)(=O)O)[C@@H](O)[C@H]1O` the Kd [2] was 700 µM.
`Nc1ncnc2c1ncn2[C@@H]1O[C@H](COP(=O)(O)O)[C@@H](O)[C@H]1O` [ADENOSINE PHOSPHATE] showed a Kd [6] of 21 µM, a Kd [7] of 5.4 µM and a Kd [8] of 31 µM. For the same molecule, the Ratio [9] was 5, the pKa [1] was 8.1 and the Kd [2] was 5.4 µM. It also gave a Kd [11] of 5.4 µM and a Ratio [10] of 5.
With `O[C@@H]1[C@H](O)[C@H](O)CO[C@H]1O` [RIBOSE (PYRANOSE)] the Kd [2] was 680000 µM.
For `O=P(O)(O)OC[C@H]1O[C@@H](O)[C@H](O)[C@@H]1O`, the Kd [2] was 93 µM.
In the case of `Nc1ncnc2c1ncn2[C@@H]1O[C@H](CO)[C@@H](O)[C@H]1O` [ADENOSINE], the Kd [2] is reported as 3000 µM.
In the case of `O=S(=O)(O)O` [SULFURIC ACID], the Kd [2] is reported as ≥ 310000 µM.
`O=P(O)(O)O` [PHOSPHORIC ACID] gave a Kd [2] of 66000 µM.
`Nc1ncnc2c1ncn2[C@@H]1O[C@H](COP(=O)(O)OS(=O)(=O)O)[C@@H](O)[C@H]1O` showed a kcat/Km [12] of 2 ×10⁶ /M/s, a Kd [2] of 0.2 µM and a Ki [2] of 0.2 µM.
